Test results reported in ChEMBL document CHEMBL4680134, “Structural optimization of natural product nordihydroguaretic acid to discover novel analogues as AcrB inhibitors” (Eur J Med Chem, 2020).

Key:
[1] = Growth inhibition of Escherichia coli BW25113 expressing AcrB at 512 ug/ml after 18 hrs by broth microdilution assay; settings: dose 512 µg/ml
Summary of the method: (§1)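 MIC determined by 96-well broth microdilution in E. coli BW25113 expressing AcrB ((+)AcrB) and an isogenic acrB-deleted strain ((-)AcrB). Used to set the compound concentrations for synergy testing that produce no direct antibacterial effect.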

[2] = Growth inhibition of Escherichia coli harboring AcrB deletion mutant at 64 ug/ml after 18 hrs by broth microdilution assay; settings: dose 64 µg/ml; summary of the method: as §1

With `Oc1ccc(CCCCc2ccco2)cc1O` the “growth inhibition (GI)” value [1] was “Non-Toxic” and the “growth inhibition (GI)” value [2] was “Non-Toxic”.

For `Oc1ccc2cc(CCCCc3ccc(O)c(O)c3)ccc2c1`, the “growth inhibition (GI)” value [1] was “Non-Toxic” and the “growth inhibition (GI)” value [2] was “Non-Toxic”.

In the case of `Nc1ccc(CCCCc2ccc(O)c(O)c2)cc1`, the “growth inhibition (GI)” value [1] is reported as “Non-Toxic” and the “growth inhibition (GI)” value [2] is reported as “Non-Toxic”.

In the case of `CC(C)c1ccc(CCCCc2ccc(O)c(O)c2)cc1`, the “growth inhibition (GI)” value [1] is reported as “Non-Toxic” and the “growth inhibition (GI)” value [2] is reported as “Non-Toxic”.

In the case of `Cn1cc(CCCCc2ccc(O)c(O)c2)c2ccccc21`, the “growth inhibition (GI)” value [1] is reported as “Non-Toxic” and the “growth inhibition (GI)” value [2] is reported as “Non-Toxic”.

In the case of `Oc1ccc(CCCCc2ccc(-c3ccccc3)cc2)cc1O`, the “growth inhibition (GI)” value [1] is reported as “Non-Toxic” and the “growth inhibition (GI)” value [2] is reported as “Non-Toxic”.

With `Cc1ccc(CCCCc2ccc(O)c(O)c2)cc1` the “growth inhibition (GI)” value [1] was “Non-Toxic” and the “growth inhibition (GI)” value [2] was “Non-Toxic”.

In the case of `Oc1ccc(CCCCc2c3ccccc3cc3ccccc23)cc1O`, the “growth inhibition (GI)” value [1] is reported as “Non-Toxic” and the “growth inhibition (GI)” value [2] is reported as “Non-Toxic”.

With `Oc1ccc(CCCCc2ccccn2)cc1O` the “growth inhibition (GI)” value [1] was “Non-Toxic” and the “growth inhibition (GI)” value [2] was “Non-Toxic”.

With `Oc1ccc(CCCCc2ccccc2)cc1O` the “growth inhibition (GI)” value [1] was “Non-Toxic” and the “growth inhibition (GI)” value [2] was “Non-Toxic”.

In the case of `Oc1ccc(CCCCc2ccc(O)c(O)c2)cc1`, the “growth inhibition (GI)” value [1] is reported as “Non-Toxic” and the “growth inhibition (GI)” value [2] is reported as “Non-Toxic”.

In the case of `Oc1ccc(CCCCc2ccncc2)cc1O`, the “growth inhibition (GI)” value [1] is reported as “Non-Toxic” and the “growth inhibition (GI)” value [2] is reported as “Non-Toxic”.

For `Oc1ccc(CCCCc2cccc3ccccc23)cc1O`, the “growth inhibition (GI)” value [1] was “Non-Toxic” and the “growth inhibition (GI)” value [2] was “Non-Toxic”.

For `CC(C)CCn1cc(CCCCc2ccc(O)c(O)c2)c2ccccc21`, the “growth inhibition (GI)” value [1] was “Non-Toxic” and the “growth inhibition (GI)” value [2] was “Non-Toxic”.

For `CC(C)(C)c1ccc(CCCCc2ccc(O)c(O)c2)cc1`, the “growth inhibition (GI)” value [1] was “Non-Toxic” and the “growth inhibition (GI)” value [2] was “Non-Toxic”.

For `Oc1ccc(CCCCc2ccc(F)cc2)cc1O`, the “growth inhibition (GI)” value [1] was “Non-Toxic” and the “growth inhibition (GI)” value [2] was “Non-Toxic”.

In the case of `CC(C)(C)c1ccc(C(=O)NCCc2ccc(O)c(O)c2)cc1`, the “growth inhibition (GI)” value [1] is reported as “Non-Toxic” and the “growth inhibition (GI)” value [2] is reported as “Non-Toxic”.

With `Oc1ccc(CCCC(c2ccccc2)c2ccccc2)cc1O` the “growth inhibition (GI)” value [1] was “Non-Toxic” and the “growth inhibition (GI)” value [2] was “Non-Toxic”.
